ChEMBL document CHEMBL5344428, “Discovery, Crystallographic Studies, and Mechanistic Investigations of Novel Phenylalanine Derivatives Bearing a Quinazolin-4-one Scaffold as Potent HIV Capsid Modulators” (J Med Chem, 2023)

Assays:
[1] = Selectivity index, ratio of CC50 for cytotoxicity against human MT4 cells to EC50 for antiviral activity against HIV2 ROD infected in human MT4 cells; format: toxicity, cell-based; conditions: read-out: Ratio CC50/EC50
Summary of the method: (§1)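 SI is CC50 divided by EC50. CC50 comes from MTT viability of uninfected MT-4 cells. EC50 comes from MTT-read protection of MT-4 cells infected with HIV-1 IIIB or HIV-2 ROD. Each value was run in at least triplicate.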

[2] = tested on: Human immunodeficiency virus 2; experiment: Antiviral activity against HIV2 ROD infected in human MT4 cells assessed as reduction in virus induced cytopathic effect measured after 5 days by MTT assay; format: functional, organism-based; conditions: Human immunodeficiency virus 2, ROD, MT4, 120 h
Summary of the method: (§2)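 MT-4 cells were infected with HIV-1 IIIB or HIV-2 ROD, and cell viability was read by MTT. […] Each value was run in at least triplicate and averaged from at least three independent experiments.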

[3] = tested on: Human immunodeficiency virus 1; experiment: Antiviral activity against HIV1 IIIB infected in human MT4 cells assessed as reduction in virus induced cytopathic effect measured after 5 days by MTT assay; format: functional, organism-based; conditions: Human immunodeficiency virus 1, IIIB, MT4, 120 h; summary of the method: as §2
[4] = Selectivity index, ratio of CC50 for cytotoxicity against human MT4 cells to EC50 for antiviral activity against HIV1 IIIB infected in human MT4 cells; format: toxicity, cell-based; conditions: read-out: Ratio CC50/EC50; summary of the method: as §1
[5] = Selectivity ratio of EC50 for antiviral activity against HIV1 IIIB infected in human MT4 cells to EC50 for antiviral activity against HIV2 ROD infected in human MT4 cells; format: toxicity, cell-based
Summary of the method: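 Ratio is EC50 against HIV-1 IIIB divided by EC50 against HIV-2 ROD. Both EC50 values come from MTT-read protection of infected MT-4 cells.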

[6] = Cytotoxicity against human MT4 cells assessed as reduction in cell viability incubated for 5 days by MTT assay; format: toxicity, cell-based; conditions: MT4 cells, time 5 day
Summary of the method: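 Uninfected MT-4 cells were exposed to compound, and viability was read by the MTT method. […] Each value was run in at least triplicate and averaged from at least three independent experiments.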

SMILES | selectivity ratio [1] | EC50 [2] [µM] | EC50 [3] [µM] | selectivity ratio [4] | Ratio EC50 [5] | CC50 at 120 h [6] [µM]
COc1ccc(-n2c(SCc3ccc(S(C)(=O)=O)cc3)nnc2[C@H](Cc2ccccc2)NC(=O)Cc2c(C)[nH]c3ccccc23)cc1 | 22 | 7.89 | 2.43 | 71 | 0.31 | 172
COc1ccc(-n2c(SCCC3OCCCO3)nnc2[C@H](Cc2ccccc2)NC(=O)Cc2c(C)[nH]c3ccccc23)cc1 | 5 | 6.65 | 1.64 | 20 | 0.25 | 32.3
COc1ccc(N(C)C(=O)[C@H](Cc2cc(F)cc(F)c2)NC(=O)CN2CCN(C(=O)c3ccc(NC(=O)C4CC4)cc3)CC2=O)cc1 | 5.87 | 15.1 | 14.4 | 6.17 | 0.95 | 88.6
COc1ccc(-n2c([C@H](Cc3cc(F)cc(F)c3)NC(=O)CN3CCN(S(=O)(=O)c4ccc([N+](=O)[O-])cc4)CC3)nc3cc(Cl)ccc3c2=O)cc1 | > 403 | 0.4 | 0.59 | > 278 | 1.48 | > 163
COc1ccc(N(C)C(=O)[C@H](Cc2ccccc2)NC(=O)Cn2ccc(NC(=O)c3cccc(F)c3)cc2=O)cc1 | 9.36 | 6.59 | 18.9 | 3.26 | 2.87 | 61.6
COc1ccc(N(C)C(=O)[C@H](Cc2cc(F)cc(F)c2)NC(=O)CN2CCN(C(=O)c3ccc(NC(=O)C(F)(F)F)cc3)CC2=O)cc1 | 9.09 | 16.6 | 13.7 | 10.9 | 0.83 | 150
COc1ccc(N(C)C(=O)[C@H](Cc2cc(F)cc(F)c2)NC(=O)CN(Cc2ccc(F)cc2)C(=O)Cn2nc(C(F)(F)F)c3ccccc32)cc1 | 8 | 12.9 | 2.53 | 42 | 0.2 | 108
COc1ccc(-n2c([C@H](Cc3cc(F)cc(F)c3)NC(=O)CN3CCN(S(=O)(=O)c4ccc([N+](=O)[O-])cc4)CC3)nc3cc(F)ccc3c2=O)cc1 | > 481 | 0.35 | 0.49 | > 338 | 1.4 | > 167
COc1ccc(N(C)C(=O)[C@H](Cc2cc(F)cc(F)c2)NC(=O)CN(Cc2ccc(F)cc2)C(=O)Cc2ccc(B(O)O)cc2)cc1 | 3 | 6.8 | 4.33 | 4 | 0.64 | 18.9
COc1ccc(N(C)C(=O)[C@H](Cc2cc(F)cc(F)c2)NC(=O)CN(CC2CCCCC2)C(=O)Cn2nc(C(F)(F)F)cc2C)cc1 | 2 | 24.9 | 30.3 | 2 | 1.22 | 45.7
COc1ccc(-n2c([C@H](Cc3ccccc3)NC(=O)CN3CCN(S(=O)(=O)c4ccc(N)cc4)CC3)nc3cc(S(C)(=O)=O)ccc3c2=O)cc1 | > 481 | 0.35 | 3.84 | > 43.7 | 10.97 | > 168
COc1ccc(N(C)C(=O)[C@H](Cc2cc(F)cc(F)c2)NC(=O)CN(Cc2ccc(F)cc2)C(=O)Cc2ccc(B3OC(C)(C)C(C)(C)O3)cc2)cc1 | 5 | 13.2 | 11.7 | 6 | 0.89 | 65.4
COc1ccc(-n2c(S)nnc2[C@H](Cc2ccccc2)NC(=O)Cc2c(C)[nH]c3ccccc23)cc1 | 13 | 10.6 | 4.94 | 27 | 0.47 | 133
COc1ccc(N(C)C(=O)[C@H](Cc2ccccc2)NC(=O)Cn2ccc(NC(=O)c3ccc(C#N)cc3)cc2=O)cc1 | 7.69 | 17.8 | 16.8 | 8.18 | 0.94 | 137
COc1ccc(N(C)C(=O)[C@H](Cc2ccccc2)NC(=O)Cn2ccc(NC(=O)c3ccccc3F)cc2=O)cc1 | 10.3 | 7.92 | 17.9 | 4.55 | 2.26 | 81.4
